Source: PubChem BioAssay
Rows were chosen to be rich in hits. Some 2.3% of all compounds tested hit in one or more screens of this group.
ADAM17 inh – inhibits human ADAM17; P78536; recombinant ADAM17, EDANS/DABCYL FRET peptide cleavage; inhibition, % at 6.95 µM; 370,000 compounds, 0.83% hits;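 active means inhibition above the mean of compounds lying between control limits plus 3 SD, set per campaign, cut at about 8.5% in these data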
Target sequence (P78536 215-824 limits assumed): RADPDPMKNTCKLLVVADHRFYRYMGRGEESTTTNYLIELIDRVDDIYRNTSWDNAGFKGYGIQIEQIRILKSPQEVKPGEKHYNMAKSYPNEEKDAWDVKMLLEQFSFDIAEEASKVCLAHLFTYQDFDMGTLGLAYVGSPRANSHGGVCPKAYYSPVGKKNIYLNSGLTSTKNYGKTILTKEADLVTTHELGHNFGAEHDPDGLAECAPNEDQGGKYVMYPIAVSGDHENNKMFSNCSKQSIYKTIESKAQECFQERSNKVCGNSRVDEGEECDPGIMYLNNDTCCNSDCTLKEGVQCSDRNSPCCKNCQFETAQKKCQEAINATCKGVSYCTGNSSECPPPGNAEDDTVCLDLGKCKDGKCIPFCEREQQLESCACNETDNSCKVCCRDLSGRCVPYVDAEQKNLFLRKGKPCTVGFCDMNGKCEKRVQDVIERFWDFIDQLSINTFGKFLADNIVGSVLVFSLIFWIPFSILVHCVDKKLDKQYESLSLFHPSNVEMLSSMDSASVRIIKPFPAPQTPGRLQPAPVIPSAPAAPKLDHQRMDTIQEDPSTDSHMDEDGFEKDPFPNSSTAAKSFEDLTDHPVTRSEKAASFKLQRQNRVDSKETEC
DDE Tn6 FP inh – DD(E)-Tn6 binding inhibition, primary FP screen | Fibrin DD(E) TRITC-Tn6 fluorescence polarization displacement | inhibition, % at 8.3 µM | 370,000 compounds, 0.21% hits;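 active means inhibition above a per-campaign cutoff: mean of compounds within control limits plus 3 SD, cut at about 15% in these data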
ADAM10 inh – inhibitors of human ADAM10; inhibition, % at 7 µM; recombinant ADAM10, EDANS/DABCYL FRET peptide cleavage, 3 h; 370,000 compounds, 0.62% hits; O14672;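 active means inhibition above a per-campaign cutoff equal to the mean of compounds falling between control-based bounds plus 3 SD, cut at about 20% in these data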
PLC-beta3 inh – inhibitors of human phospholipase C beta3; inhibition, % at 12.2 µM; Purified PLC-beta3, fluorogenic substrate, fluorescence; AID 720704; 370,000 compounds, 0.18% hits
PLCg1 inh – PLC-gamma1 (human) inhibition, primary screen. P19174. purified PLC-gamma1, fluorogenic substrate, fluorescence. inhibition, % at 12.2 µM. 370,000 compounds, 0.84% hits. AID 720700; in the data active means inhibition above about 9.5%
Tn7 DDE FP – DD(E)-Tn7 binding inhibition, primary FP screen; inhibition, % at 8.3 µM; AID 720508; FP displacement of FITC-Tn7 peptide from fibrin DD(E); 0% = median of compound wells per plate; 370,000 compounds, 0.13% hits; P02675;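 active means inhibition above the mean of compounds falling within the control limits plus 3 SD of them, cut at about 14% in these data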
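Assay system: human fibrin DD(E) protein / Input: 2 µM fibrin DD(E) / Benchmarks: high control of 10 µM Aha-Tn7 peptide / Measured by: fluorescence polarization of the labelled Tn7 tracer / Medium: Tris buffer with calcium and detergent, pH 7.8 / Timing: 10 min compound pre-incubation, 3 h probe incubation at room temperature / Repeats: one replicate per compound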
ADAM10 counter – inhibits human ADAM10 in ADAM17 exosite counter-screen | shares compounds with ADAM17 inh | 2,900 compounds, 47% hits | recombinant ADAM10, EDANS/DABCYL FRET peptide cleavage, 3 h | inhibition, % at 6.95 µM | AID 743256;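 active means mean inhibition over the triplicate runs exceeds the activity threshold set in the earlier primary screen, cut at about 20% in these data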
ADAM17 confirm – confirmation of inhibitors of human ADAM17; shares compounds with ADAM17 inh; recombinant ADAM17, EDANS/DABCYL QFRET peptide cleavage; inhibition, % at 6.95 µM; 2,900 compounds, 65% hits;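 active means mean inhibition across replicates above the hit cutoff set in the primary screen, cut at about 8.5% in these data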
PLCgamma1 ctr – PLC-gamma1 inhibition, counter-screen for PLC-beta3 hits | shares compounds with PLCg1 inh | purified PLC-gamma1, fluorogenic substrate, fluorescence | inhibition, % at 12.3 µM | 3,300 compounds, 3.1% hits; in the data active means inhibition above about 9.5%
PLCb3 confirm – confirmation of human PLC-beta3 inhibitors | shares compounds with PLCg1 inh | purified PLC-beta3, fluorogenic substrate fluorescence | inhibition, % at 12.3 µM | 3,300 compounds, 1% hits
Numbers stand for hits. Unless noted, no stated cut-off is given here; in the data, active means inhibition above about 11%; inactive means the rest.

`NC(=O)CC[C@H](NC(=O)c1ccc(F)cc1)C(=O)OCC(=O)NCc1ccc(F)cc1` gave ADAM17 inh 10, DDE Tn6 FP inh inactive, ADAM10 inh inactive, PLC-beta3 inh inactive, PLCg1 inh 10, Tn7 DDE FP inactive, ADAM10 counter inactive, ADAM17 confirm inactive, PLCgamma1 ctr inactive and PLCb3 confirm inactive.
COc1ccc(S[C@@H](CCN2CC[C@H](C)CCC2=O)c2ccccc2)cc1 was read as ADAM17 inh 14, DDE Tn6 FP inh inactive, ADAM10 inh inactive, PLC-beta3 inh inactive, PLCg1 inh 9.7, Tn7 DDE FP inactive, ADAM10 counter inactive, ADAM17 confirm 11, PLCgamma1 ctr inactive and PLCb3 confirm inactive.
For COc1ccccc1-c1cc(NC=O)c2ncc(-c3cccc(C(F)(F)F)c3)n2c1 the results were ADAM17 inh inactive, DDE Tn6 FP inh inactive, ADAM10 inh inactive, PLC-beta3 inh inactive, PLCg1 inh inactive and Tn7 DDE FP inactive.
O=C(NNC(=S)Nc1cccc(C(F)(F)F)c1)c1ccc(Cl)cc1Cl was read as ADAM17 inh inactive, DDE Tn6 FP inh inactive, ADAM10 inh inactive, PLC-beta3 inh inactive, PLCg1 inh inactive and Tn7 DDE FP inactive.
Screening CCCCC(=O)Nc1ccc(N2CCCC2)cc1 returned ADAM17 inh inactive, DDE Tn6 FP inh inactive, ADAM10 inh inactive, PLC-beta3 inh inactive, PLCg1 inh inactive and Tn7 DDE FP inactive.
O=C(CSc1ncn[nH]1)Nc1ccc2c(c1)CCC2 was read as ADAM17 inh 8.8, DDE Tn6 FP inh inactive, ADAM10 inh inactive, PLC-beta3 inh 13, PLCg1 inh inactive, Tn7 DDE FP inactive, ADAM10 counter inactive, ADAM17 confirm inactive, PLCgamma1 ctr inactive and PLCb3 confirm inactive.
`COc1ccc(S[C@]2(C(=O)NC(C)C)CC(=O)N[C@@H]2c2ccc(OC)cc2)cc1` gave ADAM17 inh inactive, DDE Tn6 FP inh inactive, ADAM10 inh inactive, PLC-beta3 inh inactive, PLCg1 inh inactive and Tn7 DDE FP inactive.
CC(C)Cn1cnc2c(Sc3c([N+](=O)[O-])ncn3C)nc(N)nc21 was read as ADAM17 inh 9.4, DDE Tn6 FP inh inactive, ADAM10 inh inactive, PLC-beta3 inh 12, PLCg1 inh 22, Tn7 DDE FP inactive, ADAM10 counter inactive, ADAM17 confirm inactive, PLCgamma1 ctr inactive and PLCb3 confirm inactive.
O=c1oc2ccc(NS(=O)(=O)c3cccc4cccnc34)cc2s1 was read as ADAM17 inh 12, DDE Tn6 FP inh inactive, ADAM10 inh inactive, PLC-beta3 inh inactive, PLCg1 inh 10, Tn7 DDE FP inactive, ADAM10 counter inactive, ADAM17 confirm inactive, PLCgamma1 ctr inactive and PLCb3 confirm inactive.
`Cc1nc2ccc(S(=O)(=O)NCC(=O)NCc3ccc4c(c3)OCO4)cc2s1` gave ADAM17 inh 11, DDE Tn6 FP inh inactive, ADAM10 inh inactive, PLC-beta3 inh 12, PLCg1 inh inactive, Tn7 DDE FP inactive, ADAM10 counter inactive, ADAM17 confirm 15, PLCgamma1 ctr inactive and PLCb3 confirm inactive.
`COc1cc(NC2c3ccccc3C(=O)N2Cc2ccccc2Cl)cc(OC)c1` (centres undefined) gave ADAM17 inh inactive, DDE Tn6 FP inh inactive, ADAM10 inh inactive, PLC-beta3 inh inactive, PLCg1 inh inactive and Tn7 DDE FP inactive.
`C=C(C)/C=C1/CN(Cc2ccc3c(c2)OCO3)C(=N)N1C(=O)OCc1ccccc1` gave ADAM17 inh inactive, DDE Tn6 FP inh inactive, ADAM10 inh inactive, PLC-beta3 inh inactive, PLCg1 inh inactive and Tn7 DDE FP inactive.
Screening CCOC(=O)c1c(C)[nH]c(C)c1S(=O)(=O)NCCc1sccc1C returned ADAM17 inh 9.0, DDE Tn6 FP inh inactive, ADAM10 inh inactive, PLC-beta3 inh inactive, PLCg1 inh 9.9, Tn7 DDE FP inactive, ADAM10 counter inactive, ADAM17 confirm inactive, PLCgamma1 ctr inactive and PLCb3 confirm inactive.
`CC(NC(C)c1ccccc1Cl)C(=O)Nc1cccc(S(=O)(=O)N2CCCCC2)c1` (centres undefined) gave ADAM17 inh 11, DDE Tn6 FP inh inactive, ADAM10 inh inactive, PLC-beta3 inh inactive, PLCg1 inh 9.8, Tn7 DDE FP inactive, ADAM10 counter inactive, ADAM17 confirm 10, PLCgamma1 ctr inactive and PLCb3 confirm inactive.
Screening CC(C)C(C(=O)NCc1ccco1)N(C(=O)CNS(=O)(=O)c1ccccc1)C1CCCC1 (centres undefined) returned ADAM17 inh 10, DDE Tn6 FP inh inactive, ADAM10 inh inactive, PLC-beta3 inh 12, PLCg1 inh inactive, Tn7 DDE FP inactive, ADAM10 counter inactive, ADAM17 confirm inactive, PLCgamma1 ctr inactive and PLCb3 confirm inactive.
`Cc1cccc(C)c1NC(=O)CSc1nnc(Cc2ccccc2)o1` gave ADAM17 inh inactive, DDE Tn6 FP inh inactive, ADAM10 inh inactive, PLC-beta3 inh inactive, PLCg1 inh inactive and Tn7 DDE FP inactive.
CC1CCCN(c2nc(NCc3ccco3)nc(N)c2[N+](=O)[O-])C1 (centres undefined) was read as ADAM17 inh 9.7, DDE Tn6 FP inh inactive, ADAM10 inh inactive, PLC-beta3 inh inactive, PLCg1 inh 16, Tn7 DDE FP inactive, ADAM10 counter inactive, ADAM17 confirm inactive, PLCgamma1 ctr inactive and PLCb3 confirm inactive.
Screening O=C1CCCc2c1cc(C(=O)O)c(=O)n2-c1ccccc1 returned ADAM17 inh inactive, DDE Tn6 FP inh inactive, ADAM10 inh inactive, PLC-beta3 inh inactive, PLCg1 inh inactive and Tn7 DDE FP inactive.
CCN1C(=O)C(CC(=O)Nc2ccc(OC)cc2)N(CCc2ccc(OC)cc2)C1=S (centres undefined) was read as ADAM17 inh 11, DDE Tn6 FP inh inactive, ADAM10 inh inactive, PLC-beta3 inh 14, PLCg1 inh inactive, Tn7 DDE FP inactive, ADAM10 counter 32, ADAM17 confirm 15, PLCgamma1 ctr inactive and PLCb3 confirm inactive.
Screening Cc1ccc(Nc2cc(C)nc3ncnn23)c(Cl)c1 returned ADAM17 inh inactive, DDE Tn6 FP inh inactive, ADAM10 inh inactive, PLC-beta3 inh inactive, PLCg1 inh inactive and Tn7 DDE FP inactive.
